Measured values taken from publication PMC9727797 (Molecular Biology of the Cell, 2022).
pIC50: −log10 of the molar value.

Legend:
KIF15-N420 [1] = target: T1, KIF15-N420 (Homo sapiens, UniProt Q9NS87); test: Enzyme-coupled ATPase assay, concentration response; assay type: biochemical; conditions: 2 mM ATP, 5 μM microtubules
T1 sequence (Q9NS87 1-420 limits assumed): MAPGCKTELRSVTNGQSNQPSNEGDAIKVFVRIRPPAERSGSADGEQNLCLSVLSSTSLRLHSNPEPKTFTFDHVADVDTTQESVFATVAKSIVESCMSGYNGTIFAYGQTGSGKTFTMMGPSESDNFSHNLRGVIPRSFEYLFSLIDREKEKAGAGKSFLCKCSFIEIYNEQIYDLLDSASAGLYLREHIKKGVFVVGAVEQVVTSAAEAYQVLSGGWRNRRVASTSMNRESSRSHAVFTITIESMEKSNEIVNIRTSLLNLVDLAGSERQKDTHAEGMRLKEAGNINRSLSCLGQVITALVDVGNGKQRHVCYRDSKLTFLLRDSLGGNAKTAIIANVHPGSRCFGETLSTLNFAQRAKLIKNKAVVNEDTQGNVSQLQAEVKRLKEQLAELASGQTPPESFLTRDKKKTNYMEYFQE
In short: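 Concentration response used the same NADH-coupled KIF15-N420 reaction (A340, 25°C), with 2 mM ATP and 5 μM microtubules at every test-compound concentration. Eight compound concentrations were tested. Curves were built from repeated measurements plotted as mean ± SEM.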

KIF15-N700 = target: T2, KIF15-N700 (Homo sapiens, UniProt Q9NS87); test: Microtubule gliding assay; assay type: biochemical
T2 sequence (Q9NS87 1-700 limits assumed): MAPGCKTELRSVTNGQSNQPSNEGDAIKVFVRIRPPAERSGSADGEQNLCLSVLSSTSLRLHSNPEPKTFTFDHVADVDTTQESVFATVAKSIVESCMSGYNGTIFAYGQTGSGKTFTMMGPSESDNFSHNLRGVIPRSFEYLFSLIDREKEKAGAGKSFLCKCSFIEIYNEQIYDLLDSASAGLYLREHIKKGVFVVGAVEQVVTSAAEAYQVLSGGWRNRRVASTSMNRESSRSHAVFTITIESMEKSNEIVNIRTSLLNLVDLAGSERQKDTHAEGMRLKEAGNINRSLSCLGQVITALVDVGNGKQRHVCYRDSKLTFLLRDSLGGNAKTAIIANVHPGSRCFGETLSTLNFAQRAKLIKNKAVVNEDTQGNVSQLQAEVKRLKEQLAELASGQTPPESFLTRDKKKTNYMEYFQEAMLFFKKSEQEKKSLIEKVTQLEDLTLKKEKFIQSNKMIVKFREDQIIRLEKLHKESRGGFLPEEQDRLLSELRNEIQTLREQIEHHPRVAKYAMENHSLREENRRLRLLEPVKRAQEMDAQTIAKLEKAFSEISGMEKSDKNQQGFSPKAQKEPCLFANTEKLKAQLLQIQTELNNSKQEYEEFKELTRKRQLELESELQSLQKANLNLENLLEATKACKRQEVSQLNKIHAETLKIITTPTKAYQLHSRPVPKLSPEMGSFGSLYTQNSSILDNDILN
In short: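 His6-KIF15-N700 was expressed in High Five insect cells, then purified by Ni-NTA and Superdex 200 gel filtration. Microtubule gliding was imaged every 5 s for 1 min at 100×. Velocity was taken as distance travelled in 1 min, from ≥15 microtubules at each of three slide locations (n ≥ 50 per slide). Concentration-response curves used eight concentrations from 10 nM up to 30 or 100 µM, in triplicate. Single-point derivative tests used 25 µM.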

TP53–/– RPE-1 cells = test: Preanaphase spindle morphology, RPE-1 cells; assay type: cell-based, human; conditions: increasing concentrations
In short: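 TP53–/– RPE-1 and KIRC-1 cells were grown in DMEM with 10% FBS, penicillin and streptomycin; KIRC-1 medium also contained 10 μM STLC. Cells on coverslips were treated overnight with increasing test-compound concentrations or DMSO. They were then methanol-fixed and stained for KIF15, tubulin and DNA. Preanaphase spindles were scored monopolar or bipolar, in triplicate with n = 100 per replicate (± SEM).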

[2] = tested on: HeLa-derived KIRC-2 cells; test: Preanaphase spindle monopolarity, HeLa-derived KIRC-2 cells; assay type: cell-based; conditions: same concentrations as in KIRC-1 cells
HeLa cells = test: Preanaphase spindle monopolarity, parental HeLa cells; assay type: cell-based
RPE-1 cells = test: Live cell imaging of metaphase duration; assay type: cell-based, human; conditions: Munesib-1 50 µM, Fift-IN and GW108X 25 µM
[3] = tested on: KIF15 on spindle microtubules in RPE-1 cells; test: KIF15 on metaphase spindles; assay type: cell-based, human; conditions: Fift-IN 25 µM, Munesib-1 50 µM
In short: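 RPE-1 cells on glass coverslips were treated overnight with test compound (25 or 50 µM) or DMSO in normal medium. Cells were fixed in 100% methanol at –20°C for 10 min. Staining used rabbit anti-KIF15 (1:2000, 1 h), FITC anti-α-tubulin (1:500, 30 min) and Hoechst 33342. Max-intensity z-projections were imaged.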

KIF15-N420 [4] = target: T1, KIF15-N420; test: Microtubule-dependent steady-state ATPase assay; assay type: biochemical; conditions: 2 mM ATP; for kcat, microtubule-dependent ATPase: fit ± 95% CI
In short: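 Microtubule-dependent KIF15-N420 ATPase used an NADH-coupled read-out (A340, 25°C), with rates normalised to active motor concentration. ATP was held at 2 mM and microtubules varied over eight concentrations from 0 to 8 μM. Test compound was at 3, 5, 20 or 30 μM, with a DMSO control. Michaelis-Menten fits were weighted by 1/SEM, n = 6–9 per microtubule concentration. kcat and Km are given as fit ± 95% CI.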

[5] = 24 µM Munesib-1 or 100 µM Fift-IN

pIC50 (KIF15-N420 [1]): 5.55 | gliding velocity after removal of compound (wash-out) (KIF15-N700; 24 μM Munesib-1): nearly restored to baseline | microtubule gliding on addition of compound (wash-in) (KIF15-N700; 24 μM Munesib-1): fully abrogated | inhibition of microtubule gliding, KIF15 (KIF15-N700; [5]): robustly inhibited | reversibility of inhibition (washout experiment) (KIF15-N700; [5]): reversible inhibitor | % inhibition of KIF15 microtubule gliding activity (KIF15-N700; 25 µM, singlicate): completely eliminates | pIC50 (KIF15-N700; IC50, microtubule gliding assay, KIF15-N700): 6.40 | fold stronger inhibitory action against KIF15 than Fift-IN (KIF15-N700; in vitro ATPase and microtubule gliding assays): roughly 10 fold | kcat, microtubule-dependent ATPase (KIF15-N420 [4]; 3 μM compound): 8.5 ± 1 s^–1 | kcat, microtubule-dependent ATPase (KIF15-N420 [4]; 5 μM compound): 8.2 ± 3 s^–1 | kcat, microtubule-dependent ATPase (KIF15-N420 [4]; 30 μM compound): 11.6 ± 6 s^–1 | mode of inhibition with respect to microtubules (KIF15-N420 [4]): less conclusive
Compound: COC(=O)c1ccc2c(c1)N(C)S(=O)(=O)c1cnc(SC)nc1-2 [Munesib-1, Methyl 6-methyl-2-(methylthio)-6H-benzo[c]pyrimido[4,5-e][1,2]thiazine-8-carboxylate 5,5-dioxide]
effect on spindle morphology (TP53–/– RPE-1 cells): little effect on spindle morphology | effect on monopolarity index [2]: failed to substantially increase the monopolarity index | effect on spindle assembly in parental line (HeLa cells): little effect on the parental HeLa line | metaphase duration (metaphase plate formation until anaphase onset) (RPE-1 cells): no significant change in metaphase timing | amount of KIF15 on metaphase spindle [3]: little effect
